High-throughput results deposited in PubChem by Broad Institute.
GSK3beta inhib – human GSK3beta kinase inhibitors, primary screen, biochemical, cell-free homogeneous, HTS; Glycogen synthase kinase-3 beta (Homo sapiens), P49841; GST-GSK3beta kinase, ADP-Glo luminescence, 60 min; active compounds read low; activity score (negative = inhibition), % at 10 µM; actives 0.038% (n = 300,000);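 active means more than half of replicate wells score below -50%, meaning over 50% inhibition versus plate controls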;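 further: 0% = median DMSO wells and -100% = median GW8510 positive control wells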
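Test system: GST-fused GSK3beta enzyme, cell-free | Quantity: 1.6 ng GST-GSK3beta enzyme per well | Reagent: 25 µM ATP with peptide substrate | Schedule: 60 min enzyme reaction, room temperature | Signal: Luminescent ADP-Glo measurement of ADP formed | Read-out basis: Score relative to plate controls | Control set: DMSO and 20 µM GW8510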
STK33 kinase inh – inhibitors of purified STK33 kinase, primary screen, biochemical, ADP-Glo luminescence, homogeneous, cell-free; Serine/threonine-protein kinase 33 (Homo sapiens), Q9BYT3; MBP phosphorylation; inhibition, % at 10 µM; actives 0.073% (n = 320,000); AID 2661, 2010;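 active means inhibition at or above 25%, using the most active replicate where run in duplicate; inactive means inhibition below 25%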
Target sequence (Q9BYT3 whole entry, looked up): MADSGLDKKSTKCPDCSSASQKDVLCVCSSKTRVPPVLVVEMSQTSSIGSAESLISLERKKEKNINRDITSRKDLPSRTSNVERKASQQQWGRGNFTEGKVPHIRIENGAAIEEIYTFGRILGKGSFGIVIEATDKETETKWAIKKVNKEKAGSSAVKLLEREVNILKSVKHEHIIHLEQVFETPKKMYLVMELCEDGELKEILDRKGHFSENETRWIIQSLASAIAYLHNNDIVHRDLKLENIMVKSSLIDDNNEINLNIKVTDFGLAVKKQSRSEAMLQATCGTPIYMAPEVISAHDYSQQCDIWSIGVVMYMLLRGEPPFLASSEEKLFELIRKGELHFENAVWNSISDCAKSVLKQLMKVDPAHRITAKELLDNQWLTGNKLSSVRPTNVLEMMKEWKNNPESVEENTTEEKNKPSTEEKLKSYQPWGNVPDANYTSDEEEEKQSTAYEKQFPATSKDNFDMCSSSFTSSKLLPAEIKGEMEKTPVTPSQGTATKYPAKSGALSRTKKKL
Dyrk1A ADPGlo – rat Dyrk1A kinase inhibitors, primary screen, biochemical, single point, plate reader; actives 0.43% (n = 310,000); ADP-Glo luminescence, NFATc1 peptide; inhibition, % at 12.5 µM; in the data active means inhibition above about 50%;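 further: plate controls were vehicle with enzyme for no effect and no enzyme for full effect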
GSK3 alpha inh – blockers of GSK3A enzyme activity – biochemical, luminescence, cell-free homogeneous, HTS, primary screen. Glycogen synthase kinase-3 alpha (Homo sapiens), P49840. GSK-3 alpha kinase, ADP-Glo luminescence, 60 min. inhibition, % at 10 µM. actives 0.1% (n = 320,000);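 active means more than half of replicates show inhibition above 20%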;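 further: GST-tagged GSK-3 alpha with peptide substrate and 25 µM ATP; 0% = DMSO neutral wells and 100% = GW8510 positive control wells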
Dyrk1A artifact – ADP-Glo luciferase interference without Dyrk1A, dose response, artefact control for Dyrk1A inhibitor project, biochemical, luminescence, cherry-pick, set 02. shares compounds with Dyrk1A ADPGlo. ADP-Glo luciferase artifact assay, no Dyrk1A. AC50, µM (titrated, usually from 12 µM), for the others: top-dose activity change, negative = inhibition. 1,300 tested, under 10 active;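 active means fitted half-maximal dose AC50 no more than ten times the top valid tested dose, with luminescence dropping as dose rises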
Numbers without * were called inactive; . = no result shown. The entries come from a sample that favours hits as a whole.

SMILES | GSK3beta inhib | STK33 kinase inh | Dyrk1A ADPGlo | GSK3 alpha inh | Dyrk1A artifact
O=C(Nc1ccc2c(c1)OCCO2)c1c[nH]c(=O)n(-c2ccc(F)c(Cl)c2)c1=O | 1 | -1 | 0 | 1 | .
COc1ccc(-c2cnnc(N/N=C/c3ccc(O)c(O)c3)n2)cc1 | 2 | 3 | 68* | 1 | 8%
CCn1cnc2scc(-c3ccc(OC)cc3)c2c1=O | 2 | 1 | 42 | -2 | .
O=C1SC(c2ccccc2)=C/C1=C\N1CCCCC1 | 2 | 2 | 68* | 6 | 8%
CN1C(C(=O)Nc2ccc(OC(F)(F)F)cc2)=CC(c2ccc3c(c2)OCO3)=NS1(=O)=O | -24 | -1 | -3 | 3 | .
O=C1C=C(N2CCOCC2)c2ccccc2C1=O | 4 | 5 | 56* | -3 | 9%
CC(C)c1ccc(/C=C/C(=O)Nc2nc3ccc([N+](=O)[O-])cc3s2)cc1 | 2 | -1 | 24 | -3 | .
Cc1cc(C)n(CCN(C)c2nc3nonc3nc2NC2CC2)n1 | 0 | 0 | -3 | -2 | .
Cc1cc(C)c(S(=O)(=O)/N=C2\C=C(Nc3ccc(C(=O)O)cc3)C(=O)c3ccccc32)c(C)c1 | -12 | 6 | 69* | 12 | 7%
NC(=O)CC(NC(=O)c1cccc(Br)c1)c1ccc(N2CCN(c3ccccn3)CC2)c([N+](=O)[O-])c1 (configuration not stated) | -2 | 0 | 54* | -2 | 10%
CCN(CC)CCn1c2ccccc2c(=O)c2c(O)ccc(O)c21 | . | . | 85* | . | 7%
CC(=O)n1nc(-c2ccc(C)cc2)nc1NCc1ccc(F)cc1 | 2 | . | . | . | .
COC(=O)c1cc(C)nc2c1C(=O)C(=O)C=C2N1CCOCC1 | -2 | 1 | 61* | -6 | 8%
CNC(=O)CN1C(=O)c2cccc3cccc1c23 | 2 | 0 | 4 | . | .
CCCCN(CCCC)CCCN1CC(=O)N2[C@@H](Cc3c([nH]c4ccccc34)C2(C)C)C1=O | -1 | -1 | 0 | 0 | .
COc1ccccc1C(=O)Nc1cc(Cl)ccc1O | 2 | 0 | 4 | 0 | .
CC(=O)Nc1ccc(/C=C/c2nc3ccccc3o2)cc1 | -1 | -1 | 59* | -2 | 9%
CS(=O)(=O)Nc1ccc(-c2ccc(/C=C3\SC(N)=NC3=O)o2)cc1 | 0 | -1 | 84* | 55* | 10%
O=c1cc(CSc2nc3ccccc3c(=O)[nH]2)c2ccc(O)cc2o1 | -10 | . | -2 | . | .
Cc1nnc(SCCn2c(N3CCC(Cc4ccccc4)CC3)nc3c2c(=O)[nH]c(=O)n3C)s1 | 1 | -2 | . | 0 | .
O=C(N/N=C/c1ccccn1)c1cc(-c2ccccc2Cl)n[nH]1 | -1 | 1 | 51* | 2 | 9%
Cc1cc(C(=O)CSc2nncs2)c(C)n1Cc1ccco1 | 2 | 1 | -2 | 2 | .
CCCCn1c(N)c(N(CCOC)C(=O)CSCc2cccc(C)c2)c(=O)[nH]c1=O | -4 | -1 | 1 | 0 | .
COCCNC(=O)/C(C#N)=C/c1cc(Br)c(O)c(OC)c1 | -12 | 2 | 13 | 14 | .
O=C(COC(=O)c1cccs1)c1ccc2c(c1)OCCO2 | 2 | 10 | 13 | 13 | .
SMILES | GSK3beta inhib | STK33 kinase inh | Dyrk1A ADPGlo | GSK3 alpha inh | Dyrk1A artifact
CC1(/[N+]([O-])=C\c2ccccc2F)CCCCC1=O (configuration not stated) | 1 | 0 | . | 0 | .
Oc1ccccc1/C=N/n1c(COc2ccccc2)n[nH]c1=S | 1 | 0 | 33 | 0 | .
COc1ccc2c(c1)[nH]c1c(Cl)ncnc12 | -10 | . | 65* | . | 11%
Cc1cc(C)c(CN2CCN(C(=O)Cn3ccc(N)nc3=O)CC2)c(C)c1 | . | 0 | 50* | -1 | 8%
Cc1ccc2nc(/C(C#N)=C\c3cc(O)ccc3[N+](=O)[O-])[nH]c2c1 | -1 | 4 | 77* | 4 | 6%
CCN(CC)Cc1c(C(=O)N/N=C/c2ccc(C)o2)nnn1-c1nonc1N | -1 | 0 | -2 | 32 | .
Cc1nc(COc2ccccc2Cl)sc1-c1ccnc(N)n1 | -17 | 7 | 79* | 3 | 10%
COc1ccc(OC)c(C2C(C(C)=O)=C(C)Nc3ncnn32)c1 (configuration not stated) | -3 | 0 | -5 | -1 | .
COc1ccc(C(=O)COC(=O)CCc2nc3ccccc3[nH]c2=O)cc1Br | 0 | -1 | -4 | -2 | .
O=C1NC(=S)SC1=Cc1cc(Br)ccc1O | . | . | 84* | . | 13%
CC(Nc1nc(-c2cccnc2)nc2ccccc12)c1ccc(F)cc1 (configuration not stated) | 1 | -1 | 62* | 3 | 10%
O=C(COC(=O)c1cccs1)c1ccc2ccccc2c1 | 1 | 0 | 51* | 5 | 7%
O=C(NCc1ccncc1)c1ccc(NS(=O)(=O)c2ccccc2)cc1 | 1 | 0 | -5 | 3 | .
COc1cccc(CC(=O)Nc2cccc3ccccc23)c1 | 0 | -1 | -5 | 0 | .
Oc1ccc(Br)cc1-c1cc(-c2ccccc2Cl)[nH]n1 | 1 | -2 | -3 | -1 | .
CN1CCN(C2=C(Cl)C(=O)c3ccccc3C2=O)CC1 | . | . | 56* | . | 7%
O=C(Nc1nc2ccccc2s1)c1ccccc1 | 0 | 4 | 24 | 1 | .
O=c1cc(-c2ccccc2Cl)oc2c([N+](=O)[O-])c(O)cc(O)c12 | -53* | 2 | 83* | 39 | 12%
CCOC(=O)[C@@H]1[C@H]2COc3ccc(Br)cc3[C@@H]2N2C(=O)N(c3ccc(C)cc3)C(=O)[C@@]12C | . | 0 | 6 | -2 | .
O=C1/C(=C/c2ccc(O)c(O)c2)Oc2cc(O)ccc21 | . | 46* | 68* | 50 | 9%
C=CCOC(=O)C1=C(C)NC(=O)NC1c1ccc(Cl)cc1 (configuration not stated) | -2 | 1 | 67* | 0 | 6%
CCCCNC(=S)Nc1ccc2cn[nH]c2c1 | 1 | . | 81* | . | -2%
Oc1ccc(-c2csc(NCc3ccco3)n2)cc1 | -1 | 1 | 52* | 5 | 6%
CC(C)Sc1nc2c(c(=O)[nH]1)C(c1cccs1)C1=C(CC(C)(C)CC1=O)N2 (configuration not stated) | 2 | -1 | -3 | -1 | .
